M1 antagonist: blocks the rat M1 muscarinic receptor response to acetylcholine; P08482; CHO-M1 cells, Fluo-4 calcium, ACh EC80 antagonist mode; hits give low values; B-score at 10 µM; 64,000 compounds, 3.4% hits; AID 628;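 active means calcium fluorescence response, raw or row-and-column corrected B-score, differing from the plate sample mean either way at a set confidence level, mostly lower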
S1P1 ag pot: agonists and agonism potentiators of human S1P1 receptor. S1P1 CRE-bla cells, forskolin, beta-lactamase FRET, potentiator mode; S1P1 agonist co-added at EC20, 2 nM; 100% = saturating reference agonist, 0% = basal. activation, % at 9.5 µM. 56,000 compounds, 0.57% hits. AID 449;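 active means activation above a cutoff set at the mean activation of all tested compounds plus 3 SD, cut at about 54% in these data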;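 further: forskolin at 4 µM as EC80 and the EC20 agonist is SEW2871; 100% = SEW2871 at its EC100 plus forskolin at EC80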
S1P3 agonist: activates the human S1P3 receptor. S1P3 NFAT-BLA reporter cells, agonism, FRET ratio; relative to 1 µM S1P, basal subtracted. activation, % at 4.5 µM. 60,000 compounds, 0.1% hits. Q99500;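 active means activation above the screen-wide mean plus 3 SD, cut at about 4.5% in these data, passing the limit was not always enough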
Target sequence (Q99500 whole entry, looked up): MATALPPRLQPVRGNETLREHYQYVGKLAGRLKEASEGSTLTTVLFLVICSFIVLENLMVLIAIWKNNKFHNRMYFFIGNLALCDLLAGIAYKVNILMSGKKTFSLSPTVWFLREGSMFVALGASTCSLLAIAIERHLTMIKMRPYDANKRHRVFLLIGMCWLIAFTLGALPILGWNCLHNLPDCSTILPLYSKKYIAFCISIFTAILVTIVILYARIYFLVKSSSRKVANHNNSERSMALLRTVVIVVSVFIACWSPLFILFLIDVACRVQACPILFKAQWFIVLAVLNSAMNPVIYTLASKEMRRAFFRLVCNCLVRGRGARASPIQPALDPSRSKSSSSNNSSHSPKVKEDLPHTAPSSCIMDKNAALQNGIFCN
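Benchmarks: high control 1 µM S1P / System: stable CHO line with human S1P3, Gα16, NFAT-BLA reporter / Dosing: single compound concentration, 4.5 µM final / Timing: 4 h compound at 37 °C, 2 h substrate at RT / Measured by: FRET β-lactamase substrate fluorescence, excitation 405 nm, 460/535 nm emission ratio, background-subtracted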
M1 agonist: M1 muscarinic receptor agonism; CHO-M1 cells, Fluo-4 calcium fluorescence, agonist mode; hits give high values; B-score at 10 µM; 64,000 compounds, 3% hits; AID 626;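 active means fluorescence rise, raw or as B-score row- and column-corrected plate score, outside the 99.7% band of its plate's samples, either direction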
SF-1 act: activates the human nuclear receptor SF-1. Q13285. CHO-K1 Gal4-SF-1 LBD luciferase reporter; % increase over DMSO SF-1-specific signal. activation, % at 10 µM. 65,000 compounds, 1.9% hits. AID 522;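 active means activation above the mean activation of all tested compounds plus 3 SD, cut at about 50% in these data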
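Material: Gal4–SF-1 LBD one-hybrid luciferase reporter in CHO-K1 cells | Amount: 4,000 cells per well | Compound dosing: 10 µM single point, 1% DMSO | Schedule: 20 h compound treatment, 37 °C | Measured by: SteadyLite luciferase luminescence | Evaluation: Percent activation versus DMSO | Control set: DMSO-treated SF-1-transfected cells as negative, DMSO-treated mock-transfected cells lacking SF-1 as background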
RORA act: activates the human nuclear receptor RORA | P35398 | CHO-K1 Gal4-RORA LBD luciferase reporter, luminescence; percent increase over mock-subtracted basal signal | activation, % at 10 µM | 65,000 compounds, 1.5% hits | AID 560;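 active means activation above the mean of all tested compounds plus 3 SD, cut at about 49% in these data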;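 further: 0% = DMSO-treated RORA cells and 100% = added signal equal to DMSO minus mock-transfected cells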
An asterisk follows results filed as active; . = no result shown. Compounds with a hit are over-represented: about 8.8% of the library has one in this group of screens.

SMILES | M1 antagonist | S1P1 ag pot | S1P3 agonist | M1 agonist | SF-1 act | RORA act
CCOC(=O)c1cnn(-c2ccccn2)c1N | -0.002 | -11 | 0 | -0.086 | 35 | 53*
Cc1sc2ncnc(Sc3nnnn3-c3ccccc3)c2c1C | -0.098 | 87* | -1 | -0.98 | -29 | -34
CCOCC(=O)Nc1nc2ccc(OC)cc2s1 | -0.19 | -26 | -1 | 1.1 | 51* | 33
CCOC(=O)c1c(C)c(C(=O)Nc2ccc(N(C)C)cc2)c(C)n1CC | -1.3 | 3 | -1 | -1.4 | 72* | 54*
O=C(Nc1cc2nn(-c3ccccc3)nc2cc1Cl)c1ccco1 | 0.45 | 1 | -1 | 0.97 | 73* | 25
CCN(CCNC(=O)c1cc(C)nn1-c1ccccc1)c1ccccc1 | -0.026 | -13 | -1 | -0.43 | 4 | -11
CCOC(=O)Cc1nnc(Nc2cccc(O)c2)c2ccccc12 | 0.0036 | 16 | -3 | -0.29 | 6 | -2
COC(=O)c1[nH]c2c(c1C)C(=O)CC(c1ccccc1)C2 (stereo not given) | . | -26 | -1 | . | -22 | -32
COC(=O)CCC(=O)N1CCc2cc(S(=O)(=O)N3CCN(c4ccccc4Cl)CC3)ccc21 | 0.99 | 2 | -2 | -0.26 | 13 | -20
CCOC(=O)c1cc(-c2ccc(F)cc2)n(CC(=O)Nc2nccs2)c1C | 0.0063 | -1 | -1 | -0.4 | -2 | -3
c1ccc(-n2ncc3c(NCCN4CCOCC4)ncnc32)cc1 | 0.3 | -10 | -1 | -0.29 | 38 | 46
O=C(NC1CC1)c1cccc(Nc2ccc(-c3ccc4c(c3)OCCO4)nn2)c1 | -2.7 | 22 | -1 | 3.8* | 49 | 16
Cc1cc(C(=O)CN2C(=O)c3ccccc3C2=O)c(C)n1C1CC1 | 0.41 | -26 | 0 | 0.13 | 56* | 14
CCOC(=O)C1CCCN(c2c(NCCN(C)Cc3ccccc3)c(=O)c2=O)C1 (stereo not given) | -0.54 | -5 | 0 | -0.59 | -4 | 3
COc1ccc(OC)c(NC2c3ncccc3C(=O)N2Cc2ccco2)c1 (stereo not given) | -0.13 | -1 | 2 | -0.64 | 1 | -21
CS(=O)(=O)Nc1ccc(C(=O)NC2CCCC2)cc1 | 0.59 | 17 | -1 | 0.55 | 0 | -11
COc1ccc(CNC(=O)NC2CCCCC2)cc1 | -0.19 | . | 0 | 1 | 50* | 4
O=C(Nc1ccc(S(=O)(=O)N2CCCCCC2)cc1)c1ccco1 | -0.088 | -3 | -2 | -0.85 | 33 | 63*
O=C1CC(N2CCSCC2)C(=O)N1CCc1ccccc1 (stereo not given) | 2.5 | -13 | 0 | 0.17 | 6 | -2
CCCCCc1c(C)nc(N2CCc3ccccc3C2)[nH]c1=O | -0.4 | 4 | -1 | 0.55 | -5 | -17
O=C1NC(c2ccccc2)C(C(=O)c2cccs2)=C1O (stereo not given) | -0.61 | 9 | 0 | 0.11 | 9 | -5
COc1ccc(C2C=C(c3ccc(Cl)cc3)Nc3nc(NC(C)=O)nn32)cc1 (stereo not given) | -1.7 | 25 | -1 | 235* | 0 | -14
O=c1oc2ccccc2n1CCCOc1ccccc1 | 0.69 | -19 | 0 | 0.5 | 57* | 49*
CCc1nnc(NC(=O)C2CCCN2C(=O)NC2CCCCC2)s1 (stereo not given) | -2.1 | -4 | -1 | -0.81 | 12 | -3
CSc1ccc(/C=N/n2nnnc2N)cc1 | . | 14 | -2 | . | 25 | 51*
SMILES | M1 antagonist | S1P1 ag pot | S1P3 agonist | M1 agonist | SF-1 act | RORA act
O=C(CCc1ccc(S(=O)(=O)N2CCOCC2)cc1)OCc1nc2ccccc2s1 | -0.43 | 4 | 1 | 0.64 | 59* | 10
COc1ccc(NC(C)=O)cc1NC(=O)CCn1c(=O)sc2ccccc21 | 0.059 | -3 | 0 | 0.39 | -19 | 4
CC1(C)OC(=O)C(=CNC(Cc2c[nH]c3ccccc23)C(=O)O)C(=O)O1 (stereo not given) | -0.23 | -13 | -1 | 0.15 | -17 | -6
Cc1nc2sc(C(c3cccs3)N3CCC(C(N)=O)CC3)c(O)n2n1 (stereo not given) | 0.095 | -9 | -1 | 0.046 | 6 | -6
CC(C)(C)C1CCC2(CC1)C(C#N)=C(SCC(=O)Nc1ccccc1)NC(=O)C2C#N (stereo not given) | -0.022 | 79* | -4 | 0.86 | -15 | -22
CN(C)c1ccc(NC(=O)c2ccc(COc3cccc(Cl)c3)o2)cc1 | 0.96 | . | . | 0 | 42 | 73*
Cc1nn(Cc2ccccc2)c(C)c1NC(=O)CSc1nnc(-c2cc(Cl)ccc2O)n1C | -0.4 | 15 | 0 | -0.25 | 2 | 12
O=C(c1ccco1)N1CCN(CC(=O)N2CCCc3c2c(=O)oc2ccc(O)cc32)CC1 | 0.21 | -7 | 0 | 0.99 | -23 | -2
COC(=O)c1cccc(NC(=O)c2ccc(S(=O)(=O)N3CCN(C)CC3)cc2)c1 | -0.43 | -13 | 0 | 0.56 | 1 | -16
CCN1C(=O)C2(C(C#N)=C(N)Oc3cc(C)oc(=O)c32)c2ccccc21 (stereo not given) | 0.25 | . | . | -0.17 | -3 | -13
Cc1c(O)ccc(C(=O)CN2C(=O)c3ccccc3C2=O)c1O | . | 2 | 0 | . | 6 | 12
O=C(CCC(=O)c1ccc[nH]1)c1ccc(Cl)cc1 | 0.19 | 7 | 0 | -0.35 | 52* | 26
OC1(c2cccc(C(F)(F)F)c2)CCN(c2ccc(-c3ccccc3)nn2)CC1 | -0.023 | . | . | -0.11 | 38 | 66*
COCCN(CCOC)c1ncnc2c1cnn2-c1ccc(Cl)cc1 | 0.42 | . | . | -0.16 | 33 | 55*
CCOC(=O)c1c(C)nc(-c2ccccc2)nc1N | 0.63 | -44 | 0 | 0.46 | 58* | 51*
O=C(Nc1ccc2c(c1)OCO2)c1c(F)cccc1F | 0.54 | 9 | -1 | -0.0033 | 58* | 25
Cc1ccc(/C=N/c2sc3c(c2C#N)CCC3)s1 | -0.016 | . | . | -0.64 | -16 | 22
COC(=O)c1c(-c2ccncc2)csc1NC(=O)c1ccoc1C | 0.57 | -62 | 0 | -0.37 | 64* | 48
C=CCn1c(SC2CCOC2=O)nc2scc(C3CC3)c2c1=O (stereo not given) | -0.81 | -16 | 2 | 0.3 | -4 | -12
CCOc1ccc(-c2noc(-c3cccnc3)n2)cc1OC | -0.61 | 114* | -1 | 0.46 | 14 | 57*
O=c1[nH]c(CN2CCN(C/C=C/c3ccccc3)CC2)nc2cc(Cl)ccc12 | -0.43 | 10 | -1 | -0.54 | -1 | -8
O=S1(=O)C=C(Sc2nnc(-c3ccccc3)o2)c2ccccc21 | 0.36 | 107* | 0 | -0.23 | -66 | -80
Cc1cnn(C(=S)NCCc2ccccc2)c1 | -1.3 | -8 | 0 | -0.18 | 53* | 27
Fc1ccccc1CSc1nnc(-c2cccs2)o1 | 0.37 | 35 | 2 | 0.025 | 92* | 50*
